Activity calls are given as the source filed them. The rule behind the calls is not given here.

Tested on in the first test: not listed separately
Kind of test: Antiproliferative activity against human SKBR3 cells. In kind it is functional, cell-based. Particulars: SK-BR-3. A digest of the protocol:
(§1)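 Breast cancer lines used were SKBr3 (estrogen receptor negative, Her2 overexpressing) and MCF-7 (estrogen receptor positive). Values are mean ± standard deviation from at least two separate experiments, each performed in triplicate.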
One may read the IC50 as the concentration at which inhibition is half-maximal. Lower therefore signals higher potency. In the case of `COc1cccc(-c2cc(C(=O)Nc3cc4ccc5c(c4oc3=O)NC(=O)C(C(N)=O)O5)ccc2OC)c1` (stereo not given), the IC50 is over 50 µM.

Consider `COc1cccc(-c2cc(C(=O)Nc3cc4ccc5c(c4oc3=O)NC(=O)C(CCN3CCN(C)CC3)O5)ccc2OC)c1` (stereo not given), for which half-maximal inhibition (IC50) required 4.1 µM.

The compound `COc1cccc(-c2cc(C(=O)Nc3cc4ccc5c(c4oc3=O)NC(=O)C(CCCN[C@]34CC6CC(C[C@@H](C6)C3)C4)O5)ccc2OC)c1` (stereo not given in full) returned an IC50 of 0.62 µM. Compared with the last compound, the IC50 is about 6.6-fold lower.

On to `COc1cccc(-c2cc(C(=O)Nc3cc4ccc5c(c4oc3=O)NC(=O)C(CN3CCCC3)O5)ccc2OC)c1` (stereo not given), for which the IC50 is 15 µM.

Consider `COc1ccc(CC2Oc3ccc4cc(NC(=O)c5ccc(OC)c(-c6cccc(OC)c6)c5)c(=O)oc4c3NC2=O)cc1` (stereo not given), for which the IC50 was 8.37 µM.

Compound `COc1cccc(-c2cc(C(=O)Nc3cc4ccc5c(c4oc3=O)NC(=O)C(CCCNC3CC4CCC3C4)O5)ccc2OC)c1` (stereo not given) had an IC50 of 1.26 µM.

For the compound `COc1cccc(-c2cc(C(=O)Nc3cc4ccc5c(c4oc3=O)NC(=O)C(CCN3CCCCC3)O5)ccc2OC)c1` (stereo not given), the IC50 was 1.03 µM.

In the case of `COc1cccc(-c2cc(C(=O)Nc3cc4cc(OC)c(OC(C)=O)c(C)c4oc3=O)ccc2OC)c1`, the concentration for half-maximal inhibition (IC50) is 6 µM.

As to `COc1cccc(-c2cc(C(=O)Nc3cc4ccc5c(c4oc3=O)NC(=O)C(CCN3CCOCC3)O5)ccc2OC)c1` (stereo not given), 6.66 µM corresponded to half-maximal inhibition (IC50).

As to `COc1cccc(-c2cc(C(=O)Nc3cc4ccc5c(c4oc3=O)NC(=O)C(CCN3CCNCC3)O5)ccc2OC)c1` (stereo not given), the IC50 came to 5.44 µM.

On to `COc1cccc(-c2cc(C(=O)Nc3cc4ccc5c(c4oc3=O)NC(=O)C(CCNC3CC4CCC3C4)O5)ccc2OC)c1` (stereo not given), for which the concentration for half-maximal inhibition (IC50) was 0.68 µM.

As for `COc1cccc(-c2cc(C(=O)Nc3cc4ccc5c(c4oc3=O)NC(=O)C(CCCN3CCCC3)O5)ccc2OC)c1` (stereo not given), the IC50 came out at 1.02 µM.

With `COc1cccc(-c2cc(C(=O)Nc3cc4ccc5c(c4oc3=O)NC(=O)C(CN3CCN(C(=O)OC(C)(C)C)CC3)O5)ccc2OC)c1` (stereo not given), the half-maximal inhibitory concentration (IC50) is over 50 µM.

Take `COc1cccc(-c2cc(C(=O)Nc3cc4ccc5c(c4oc3=O)NC(=O)C(Cc3ccc(C)cc3)O5)ccc2OC)c1` (stereo not given): the half-maximal inhibitory concentration (IC50) was over 50 µM.

In the case of `COc1cccc(-c2cc(C(=O)Nc3cc4ccc5c(c4oc3=O)NC(=O)C(CCCCN3CCCC3)O5)ccc2OC)c1` (stereo not given), the IC50 was 2.5 µM.

The test system of the next test is MCF7. Kind of test: Antiproliferative activity against human MCF7 cells. In kind it is functional, cell-based.
Details: not given
A digest of the protocol: as §1
Turning to `COc1cccc(-c2cc(C(=O)Nc3cc4ccc5c(c4oc3=O)NC(=O)C(C(N)=O)O5)ccc2OC)c1` (stereo not given), the IC50 stood at 33.4 µM.

As to `COc1cccc(-c2cc(C(=O)Nc3cc4ccc5c(c4oc3=O)NC(=O)C(CCN3CCN(C)CC3)O5)ccc2OC)c1` (stereo not given), the IC50 was determined as 5.68 µM.

As for `COc1cccc(-c2cc(C(=O)Nc3cc4ccc5c(c4oc3=O)NC(=O)C(CCCN[C@]34CC6CC(C[C@@H](C6)C3)C4)O5)ccc2OC)c1` (stereo not given in full), the midpoint of inhibition, the IC50, lay at 0.72 µM.

The compound `COc1cccc(-c2cc(C(=O)Nc3cc4ccc5c(c4oc3=O)NC(=O)C(CN3CCCC3)O5)ccc2OC)c1` (stereo not given) gave a concentration for half-maximal inhibition (IC50) of 22.9 µM.

Regarding `COc1ccc(CC2Oc3ccc4cc(NC(=O)c5ccc(OC)c(-c6cccc(OC)c6)c5)c(=O)oc4c3NC2=O)cc1` (stereo not given), half-maximal inhibition (IC50) was put at 6.12 µM. This IC50 is about 3.7-fold lower than that of the compound before.

`COc1cccc(-c2cc(C(=O)Nc3cc4ccc5c(c4oc3=O)NC(=O)C(CCCNC3CC4CCC3C4)O5)ccc2OC)c1` (stereo not given) returned an IC50 of 1.34 µM.

On to `COc1cccc(-c2cc(C(=O)Nc3cc4ccc5c(c4oc3=O)NC(=O)C(CCN3CCCCC3)O5)ccc2OC)c1` (stereo not given), for which 1.04 µM corresponded to half-maximal inhibition (IC50).

Compound `COc1cccc(-c2cc(C(=O)Nc3cc4ccc5c(c4oc3=O)NC(=O)C(CCN3CCOCC3)O5)ccc2OC)c1` (stereo not given) showed an IC50 of 7.44 µM.

Consider `COc1cccc(-c2cc(C(=O)Nc3cc4ccc5c(c4oc3=O)NC(=O)C(CCN3CCNCC3)O5)ccc2OC)c1` (stereo not given), for which the IC50 is 7.63 µM.

Turning to `COc1cccc(-c2cc(C(=O)Nc3cc4ccc5c(c4oc3=O)NC(=O)C(CCNC3CC4CCC3C4)O5)ccc2OC)c1` (stereo not given), it took 1.22 µM to reach half-maximal inhibition (IC50).

Take `COc1cccc(-c2cc(C(=O)Nc3cc4ccc5c(c4oc3=O)NC(=O)C(CCCN3CCCC3)O5)ccc2OC)c1` (stereo not given): the concentration for half-maximal inhibition (IC50) worked out at 1.49 µM.

For `COc1cccc(-c2cc(C(=O)Nc3cc4ccc5c(c4oc3=O)NC(=O)C(CN3CCN(C(=O)OC(C)(C)C)CC3)O5)ccc2OC)c1` (stereo not given), the IC50 is over 50 µM.

With `COc1cccc(-c2cc(C(=O)Nc3cc4ccc5c(c4oc3=O)NC(=O)C(Cc3ccc(C)cc3)O5)ccc2OC)c1` (stereo not given), the IC50 is over 50 µM.

For the compound `COc1cccc(-c2cc(C(=O)Nc3cc4ccc5c(c4oc3=O)NC(=O)C(CCCCN3CCCC3)O5)ccc2OC)c1` (stereo not given), half-maximal inhibition (IC50) required 1.53 µM.

Another test addresses T1, Heat shock protein HSP90 (Homo sapiens) (UniProt P07900+P08238). Kind of test: Inhibition of HSP90 in human MCF7 cells assessed as induction of Her2 protein degradation at 0.5 times antiproliferative IC50 level incubated for 24 hrs by Western blotting method. In kind it is cell-based.
Details: not given
As for `COc1cccc(-c2cc(C(=O)Nc3cc4ccc5c(c4oc3=O)NC(=O)C(CCCN[C@]34CC6CC(C[C@@H](C6)C3)C4)O5)ccc2OC)c1` (stereo not given in full), the inhibition entry was “Active”.

For the next test, the target named is T1, Heat shock protein HSP90 (Homo sapiens). Briefly: Inhibition of HSP90 in human MCF7 cells assessed as induction of Her2 protein degradation at 5 times antiproliferative IC50 level incubated for 24 hrs by Western blotting method.
Details: not given
In kind it is cell-based.
In the case of `COc1cccc(-c2cc(C(=O)Nc3cc4ccc5c(c4oc3=O)NC(=O)C(CCCN[C@]34CC6CC(C[C@@H](C6)C3)C4)O5)ccc2OC)c1` (stereo not given in full), the inhibition result is “Active”.

The next test shares this target. Briefly: Inhibition of HSP90 in human MCF7 cells assessed as induction of Raf1 protein degradation at 0.5 times antiproliferative IC50 level incubated for 24 hrs by Western blotting method. In kind it is cell-based.
Details: not given
For `COc1cccc(-c2cc(C(=O)Nc3cc4ccc5c(c4oc3=O)NC(=O)C(CCCN[C@]34CC6CC(C[C@@H](C6)C3)C4)O5)ccc2OC)c1` (stereo not given in full), the inhibition entry is “Active”.

The target is the same in another test. Kind of test: Inhibition of HSP90 in human MCF7 cells assessed as induction of Raf1 protein degradation at 5 times antiproliferative IC50 level incubated for 24 hrs by Western blotting method. In kind it is cell-based.
Details: not given
On to `COc1cccc(-c2cc(C(=O)Nc3cc4ccc5c(c4oc3=O)NC(=O)C(CCCN[C@]34CC6CC(C[C@@H](C6)C3)C4)O5)ccc2OC)c1` (stereo not given in full), for which the inhibition result was “Active”.

For a further test the target is unchanged. Briefly: Inhibition of HSP90 in human MCF7 cells assessed as induction of Akt protein degradation at 0.5 times antiproliferative IC50 level incubated for 24 hrs by Western blotting method. In kind it is cell-based.
Details: not given
(A western blot detects proteins with antibodies after separation by electrophoresis.)
Turning to `COc1cccc(-c2cc(C(=O)Nc3cc4ccc5c(c4oc3=O)NC(=O)C(CCCN[C@]34CC6CC(C[C@@H](C6)C3)C4)O5)ccc2OC)c1` (stereo not given in full), the inhibition entry was “Active”.

A further test shares this target. Briefly: Inhibition of HSP90 in human MCF7 cells assessed as induction of Akt protein degradation at 5 times antiproliferative IC50 level incubated for 24 hrs by Western blotting method.
Details: not given
In kind it is cell-based.
For the compound `COc1cccc(-c2cc(C(=O)Nc3cc4ccc5c(c4oc3=O)NC(=O)C(CCCN[C@]34CC6CC(C[C@@H](C6)C3)C4)O5)ccc2OC)c1` (stereo not given in full), the inhibition entry is “Active”.

These data come from ChEMBL document CHEMBL3421593, “Design, synthesis, and biological evaluation of ring-constrained novobiocin analogues as hsp90 C-terminal inhibitors” (ACS Med Chem Lett, 2015).
